Experiments:
[1] = target: Sodium-dependent dopamine transporter (Rattus norvegicus, UniProt P23977); assay: Inhibition of [3H]DA uptake at DAT in rat brain striatal synaptosomes by liquid scintillation spectrophotometry; format: subcellular
Outline: (§1)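 Synaptosomes were striatal for [3H]DA and hippocampal for [3H]5-HT, as P2 pellets in oxygenated Krebs with pargyline and ascorbate (pH 7.4), protein 400 μg/ml. Drug at […] was preincubated 10 min at 34 °C, then 10 nM tritiated substrate was added for 10 min. Uptake was stopped with ice-cold buffer and filtered on GF/B. Nonspecific uptake used 10 μM nomifensine (DA) or 10 μM fluoxetine (5-HT). Duplicates; IC50 by curve fit; Ki by Cheng-Prusoff.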

[2] = target: T1, Neuronal acetylcholine receptor; alpha4/beta2 (Rattus norvegicus, UniProt P09483+P12390); assay: Displacement of [3H]nicotine from alpha4beta2 nAChR in rat brain homogenate by liquid scintillation spectrophotometry; format: tissue-based
T1 sequence (P09483 whole entry): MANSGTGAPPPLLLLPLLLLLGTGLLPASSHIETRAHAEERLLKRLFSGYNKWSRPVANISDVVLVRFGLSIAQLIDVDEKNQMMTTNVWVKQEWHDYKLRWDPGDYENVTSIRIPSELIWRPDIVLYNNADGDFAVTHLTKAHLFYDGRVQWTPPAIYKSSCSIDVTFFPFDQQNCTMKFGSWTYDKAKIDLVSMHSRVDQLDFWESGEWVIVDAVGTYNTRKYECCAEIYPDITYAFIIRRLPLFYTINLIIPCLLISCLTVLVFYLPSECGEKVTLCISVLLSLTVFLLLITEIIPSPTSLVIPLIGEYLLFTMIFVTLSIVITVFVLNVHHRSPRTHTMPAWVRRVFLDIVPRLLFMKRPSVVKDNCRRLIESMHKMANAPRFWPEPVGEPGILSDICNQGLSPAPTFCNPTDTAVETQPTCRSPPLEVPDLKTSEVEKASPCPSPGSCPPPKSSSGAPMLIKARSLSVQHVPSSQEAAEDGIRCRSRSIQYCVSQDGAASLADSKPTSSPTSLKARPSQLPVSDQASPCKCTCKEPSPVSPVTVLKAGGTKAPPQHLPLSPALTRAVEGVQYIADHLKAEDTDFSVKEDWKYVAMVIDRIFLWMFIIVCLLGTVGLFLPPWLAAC
T1 sequence (P12390 whole entry): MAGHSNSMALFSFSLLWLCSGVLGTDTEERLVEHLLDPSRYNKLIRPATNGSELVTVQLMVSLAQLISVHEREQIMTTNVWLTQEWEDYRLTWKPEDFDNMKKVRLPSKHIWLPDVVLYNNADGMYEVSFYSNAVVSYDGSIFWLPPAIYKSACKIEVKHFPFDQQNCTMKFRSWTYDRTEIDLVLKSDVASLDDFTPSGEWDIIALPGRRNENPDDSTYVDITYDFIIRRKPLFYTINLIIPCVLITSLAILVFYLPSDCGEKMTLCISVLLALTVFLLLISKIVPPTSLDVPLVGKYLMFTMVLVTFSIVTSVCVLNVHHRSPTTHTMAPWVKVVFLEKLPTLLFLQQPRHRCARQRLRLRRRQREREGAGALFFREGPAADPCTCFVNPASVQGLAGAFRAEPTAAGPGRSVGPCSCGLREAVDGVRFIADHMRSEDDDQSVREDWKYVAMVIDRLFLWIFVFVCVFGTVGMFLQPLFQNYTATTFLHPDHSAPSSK
Outline: (§2)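 Membranes came from whole brain minus cortex and cerebellum, washed in Krebs-HEPES buffer at pH 7.5, 100–140 μg protein per tube. IC50 came from a curve fit; Ki by Cheng-Prusoff. At least four experiments, each in duplicate.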

[3] = target: T2, Synaptic vesicular amine transporter (Rattus norvegicus, UniProt Q01827); assay: Displacement of [3HDTBZ from VMAT2 in rat whole brain vesicles by liquid scintillation spectrophotometry
T2 sequence (Q01827 whole entry): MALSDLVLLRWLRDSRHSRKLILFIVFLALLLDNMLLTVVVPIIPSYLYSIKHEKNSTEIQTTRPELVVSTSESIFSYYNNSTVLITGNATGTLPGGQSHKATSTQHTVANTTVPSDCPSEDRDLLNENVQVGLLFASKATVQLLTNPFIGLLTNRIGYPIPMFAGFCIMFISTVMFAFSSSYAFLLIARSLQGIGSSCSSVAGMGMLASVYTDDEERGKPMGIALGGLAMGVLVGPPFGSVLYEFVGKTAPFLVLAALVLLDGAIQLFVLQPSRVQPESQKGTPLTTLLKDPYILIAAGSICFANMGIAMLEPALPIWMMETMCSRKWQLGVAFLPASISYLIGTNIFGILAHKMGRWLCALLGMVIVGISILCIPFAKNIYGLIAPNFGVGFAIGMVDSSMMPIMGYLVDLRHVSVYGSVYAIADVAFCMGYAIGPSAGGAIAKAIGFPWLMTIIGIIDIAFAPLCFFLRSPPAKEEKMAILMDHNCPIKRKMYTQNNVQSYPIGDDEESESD
Outline: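 Vesicles came from rat whole brain minus cerebellum, by hypotonic lysis and 100,000g pelleting, in HEPES/potassium-tartrate/MgSO4 buffer at pH 7.5, 15 μg protein per 100 μl. Final radioligand was 3 nM [3H]MTBZ or [3H]DTBZ, run in duplicate. […] Samples were filtered on PEI-soaked GF/B. Ki values come from at least four independent experiments.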

[4] = target: Sodium-dependent serotonin transporter (Rattus norvegicus, UniProt P31652); assay: Inhibition of [3H]5HT uptake at SERT in rat brain hippocampal synaptosomes by liquid scintillation spectrophotometry; format: subcellular, Hippocampus; outline: as §1
Chain of Sodium-dependent serotonin transporter (P31652 whole entry): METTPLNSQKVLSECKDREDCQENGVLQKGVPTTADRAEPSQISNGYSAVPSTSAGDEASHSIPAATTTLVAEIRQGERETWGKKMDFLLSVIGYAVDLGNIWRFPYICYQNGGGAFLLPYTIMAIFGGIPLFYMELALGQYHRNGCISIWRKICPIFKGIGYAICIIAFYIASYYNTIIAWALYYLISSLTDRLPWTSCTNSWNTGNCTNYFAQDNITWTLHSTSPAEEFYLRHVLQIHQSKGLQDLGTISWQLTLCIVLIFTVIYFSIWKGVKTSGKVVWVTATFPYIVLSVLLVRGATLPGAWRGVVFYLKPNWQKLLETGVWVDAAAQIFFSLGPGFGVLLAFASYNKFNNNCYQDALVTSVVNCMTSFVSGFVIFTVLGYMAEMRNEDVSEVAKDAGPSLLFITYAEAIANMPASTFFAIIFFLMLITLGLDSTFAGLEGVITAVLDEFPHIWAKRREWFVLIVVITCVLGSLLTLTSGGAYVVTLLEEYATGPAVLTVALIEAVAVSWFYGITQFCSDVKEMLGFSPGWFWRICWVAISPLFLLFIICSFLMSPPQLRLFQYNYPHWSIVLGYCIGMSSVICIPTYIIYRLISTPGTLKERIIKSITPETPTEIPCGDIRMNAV

[5] = Displacement of [3H]MLA from alpha7 nAChR in rat brain homogenate by liquid scintillation spectrophotometry; format: tissue-based; outline: as §2
[6] = target: T2, Synaptic vesicular amine transporter; assay: Displacement of [3H]MTBZ from VMAT2 in rat whole brain vesicles by liquid scintillation spectrophotometry
Outline: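 Vesicles came from rat whole brain minus cerebellum, by hypotonic lysis and 100,000g pelleting, in HEPES/potassium-tartrate/MgSO4 buffer at pH 7.5, 15 μg protein per 100 μl. Final radioligand was 3 nM [3H]MTBZ or [3H]DTBZ, run in duplicate. Samples were filtered on PEI-soaked GF/B. Ki values come from at least four independent experiments.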

[7] = target: T1, Neuronal acetylcholine receptor; alpha4/beta2; assay: Antagonist activity at alpha4beta2 nAChR in rat brain synaptosomes assessed as inhibition of nicotine-induced 86Rb+ efflux by liquid scintillation spectrophotometry; format: functional, subcellular
[8] = target: Synaptic vesicular amine transporter (Homo sapiens, UniProt Q05940); assay: Binding affinity to VMAT2 receptor
Chain of Synaptic vesicular amine transporter (Homo sapiens, UniProt Q05940) (Q05940 whole entry): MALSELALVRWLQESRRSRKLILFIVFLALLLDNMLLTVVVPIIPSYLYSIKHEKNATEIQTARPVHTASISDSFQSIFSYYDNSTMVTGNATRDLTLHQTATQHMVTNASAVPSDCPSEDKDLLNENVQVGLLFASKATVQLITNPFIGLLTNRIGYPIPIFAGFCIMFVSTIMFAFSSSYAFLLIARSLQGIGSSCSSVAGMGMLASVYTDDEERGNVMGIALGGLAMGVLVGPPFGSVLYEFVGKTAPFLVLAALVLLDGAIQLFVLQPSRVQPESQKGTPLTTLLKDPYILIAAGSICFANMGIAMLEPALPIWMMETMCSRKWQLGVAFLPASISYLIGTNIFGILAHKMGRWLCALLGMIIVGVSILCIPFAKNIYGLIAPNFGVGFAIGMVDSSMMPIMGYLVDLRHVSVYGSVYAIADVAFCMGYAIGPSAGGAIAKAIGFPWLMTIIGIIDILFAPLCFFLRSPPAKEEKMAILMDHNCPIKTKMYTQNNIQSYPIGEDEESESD

Chain of Sodium-dependent dopamine transporter (P23977 whole entry): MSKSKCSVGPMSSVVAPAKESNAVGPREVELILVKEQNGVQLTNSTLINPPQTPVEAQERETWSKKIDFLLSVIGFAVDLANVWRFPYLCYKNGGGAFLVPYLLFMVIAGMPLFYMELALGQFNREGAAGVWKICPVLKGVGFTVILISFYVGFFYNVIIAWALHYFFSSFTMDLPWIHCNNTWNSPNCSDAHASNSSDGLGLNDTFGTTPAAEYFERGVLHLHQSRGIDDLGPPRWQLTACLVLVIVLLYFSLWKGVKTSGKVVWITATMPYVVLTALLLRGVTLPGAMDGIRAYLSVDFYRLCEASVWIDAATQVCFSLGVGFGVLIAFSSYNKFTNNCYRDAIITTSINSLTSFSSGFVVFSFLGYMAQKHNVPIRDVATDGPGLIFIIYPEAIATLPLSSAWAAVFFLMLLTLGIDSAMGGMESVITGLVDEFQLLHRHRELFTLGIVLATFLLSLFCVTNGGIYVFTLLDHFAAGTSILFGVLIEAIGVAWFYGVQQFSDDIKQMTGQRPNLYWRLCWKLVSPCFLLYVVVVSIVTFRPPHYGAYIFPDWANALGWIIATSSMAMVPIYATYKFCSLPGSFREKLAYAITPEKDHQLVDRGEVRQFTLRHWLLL

Q: Which results are given for CN1[C@@H](CC(=O)c2ccccc2)CCC[C@H]1C[C@H](OS(=O)(=O)c1cccs1)c1ccccc1?
A: Ki [1]: 19.9 µM; Ki [2]: 13 nM; Ki [3]: 4.23 µM; Ki [4]: 18.1 µM; Ki [5]: 53.8 µM

Q: With CC(=O)OC(C[C@@H]1CCCC(CC(=O)c2ccccc2)N1C)c1ccccc1 (single isomer, unassigned) as the compound, how does the Ki [1] read?
A: 4.64 µM

Q: And the Ki [2]?
A: 70 nM

Q: What about the Ki [4] of the same compound?
A: 31.4 µM

Q: What about the Ki [5] of the same compound?
A: > 100 µM

Q: And the Ki [6]?
A: 8.05 µM

Q: What does the source list for CN1C(CC(=O)c2ccccc2)CCC[C@H]1CC(OS(=O)(=O)c1ccc(F)cc1)c1ccccc1 (single isomer, unassigned)?
A: Ki [1]: 17.9 µM; Ki [2]: 12 nM; Ki [3]: 3 µM; Ki [4]: 4.68 µM; Ki [5]: 24.2 µM

Q: For CN1C(CC(=O)c2ccccc2)CCC[C@H]1CC(OC(=O)c1ccccc1)c1ccccc1 (single isomer, unassigned), which Ki [1] is on record?
A: 2.31 µM

Q: What about the Ki [2] of the same compound?
A: 2870 nM

Q: And the IC50 [7]?
A: 850 nM

Q: What about the Ki [4] of the same compound?
A: 2.07 µM

Q: What about the Ki [5] of the same compound?
A: > 100 µM

Q: And the Ki [6]?
A: 1.53 µM

Q: For CN1[C@@H](CC(=O)c2ccccc2)CCC[C@H]1C[C@H](OS(=O)(=O)c1cccc2ccccc12)c1ccccc1, which Ki [1] is on record?
A: 4.14 µM

Q: What about the Ki [2] of the same compound?
A: 17 nM

Q: And the Ki [3]?
A: 4.12 µM

Q: What about the Ki [4] of the same compound?
A: 34.5 µM

Q: And the Ki [5]?
A: > 100 µM

Q: With CN1C(CC(=O)c2ccccc2)CCC[C@H]1CC(OS(=O)(=O)c1ccc(Cl)cc1)c1ccccc1 (single isomer, unassigned) as the compound, how does the Ki [1] read?
A: 10.8 µM

Q: And the Ki [2]?
A: 16 nM

Q: And the Ki [3]?
A: 3.24 µM

Q: And the Ki [4]?
A: 4.38 µM

Q: What about the Ki [5] of the same compound?
A: > 100 µM

Q: Which results are given for Cc1ccc(C(=O)O[C@@H](C[C@@H]2CCC[C@H](CC(=O)c3ccccc3)N2C)c2ccccc2)cc1?
A: Ki [1]: 2.06 µM; Ki [2]: 1620 nM; Ki [4]: 1.51 µM; Ki [5]: > 100 µM; Ki [6]: 1.76 µM

Q: With CC(C)S(=O)(=O)OC(C[C@@H]1CCCC(CC(=O)c2ccccc2)N1C)c1ccccc1 (single isomer, unassigned) as the compound, how does the Ki [1] read?
A: 4.6 µM

Q: What about the Ki [2] of the same compound?
A: 15 nM

Q: What about the Ki [3] of the same compound?
A: 2.09 µM

Q: And the Ki [4]?
A: 16.1 µM

Q: And the Ki [5]?
A: 47.7 µM

Q: Which results are given for CC(C)C(=O)OC(C[C@@H]1CCCC(CC(=O)c2ccccc2)N1C)c1ccccc1 (single isomer, unassigned)?
A: Ki [1]: 2.38 µM; Ki [2]: 60 nM; Ki [4]: 1.06 µM; Ki [5]: > 100 µM; Ki [6]: 2.61 µM

Q: With CN1[C@@H](CCc2cccc3ccccc23)CCC[C@H]1CCc1cccc2ccccc12 as the compound, how does the Ki [8] read?
A: 630 nM

Q: What does the source list for CCCCS(=O)(=O)OC(C[C@@H]1CCCC(CC(=O)c2ccccc2)N1C)c1ccccc1 (single isomer, unassigned)?
A: Ki [1]: 11.8 µM; Ki [2]: 11 nM; Ki [3]: 1.98 µM; Ki [4]: 5.16 µM; Ki [5]: 41 µM

Q: What does the source list for Cc1ccc(S(=O)(=O)OC(C[C@@H]2CCCC(CC(=O)c3ccccc3)N2C)c2ccccc2)cc1 (single isomer, unassigned)?
A: Ki [1]: 29.1 µM; Ki [2]: 5 nM; Ki [3]: 10.8 µM; IC50 [7]: 2 nM; Ki [4]: 16.2 µM; Ki [5]: 18 µM

Q: Which results are given for CN1[C@@H](CC(=O)c2ccccc2)CCC[C@H]1C[C@H](OC(=O)c1cccs1)c1ccccc1?
A: Ki [1]: 3.02 µM; Ki [2]: 860 nM; Ki [4]: 9.7 µM; Ki [5]: 36.2 µM; Ki [6]: 6.37 µM

Q: With CN1[C@@H](CC(=O)c2ccccc2)CCC[C@H]1C[C@H](OS(=O)(=O)c1ccc2ccccc2c1)c1ccccc1 as the compound, how does the Ki [1] read?
A: 13.4 µM

Q: And the Ki [2]?
A: 10 nM

Q: What about the Ki [3] of the same compound?
A: 2.48 µM

Q: What about the Ki [4] of the same compound?
A: 5.06 µM

Q: And the Ki [5]?
A: 18.5 µM

Q: What does the source list for CN1C(CC(=O)c2ccccc2)CCC[C@H]1CC(OS(=O)(=O)Cc1ccccc1)c1ccccc1 (single isomer, unassigned)?
A: Ki [1]: 14.7 µM; Ki [2]: 13 nM; Ki [3]: 3.98 µM; Ki [4]: 4.52 µM; Ki [5]: 46.6 µM

Q: Which results are given for CN1C(CC(=O)c2ccccc2)CCC[C@H]1CC(OS(=O)(=O)c1ccc([N+](=O)[O-])cc1)c1ccccc1 (single isomer, unassigned)?
A: Ki [1]: 19.9 µM; Ki [2]: 13 nM; Ki [3]: 4.23 µM; Ki [4]: 18.1 µM; Ki [5]: 53.8 µM

Q: Which Ki [1] does the source give for CCC(=O)OC(C[C@@H]1CCCC(CC(=O)c2ccccc2)N1C)c1ccccc1 (single isomer, unassigned) here?
A: 6.88 µM

Q: And the Ki [2]?
A: 150 nM

Q: What about the Ki [4] of the same compound?
A: 4.87 µM

Q: What about the Ki [5] of the same compound?
A: 8.86 µM

Q: And the Ki [6]?
A: 4.75 µM

Q: Which results are given for CCCC(=O)OC(C[C@@H]1CCCC(CC(=O)c2ccccc2)N1C)c1ccccc1 (single isomer, unassigned)?
A: Ki [1]: 4.82 µM; Ki [2]: 500 nM; Ki [4]: 12.2 µM; Ki [5]: > 100 µM; Ki [6]: 3.38 µM

Q: For COc1ccc(C(=O)O[C@@H](C[C@@H]2CCC[C@H](CC(=O)c3ccccc3)N2C)c2ccccc2)cc1, which Ki [1] is on record?
A: 3.8 µM

Q: And the Ki [2]?
A: 19300 nM

Q: And the Ki [4]?
A: 2.04 µM

Q: What about the Ki [5] of the same compound?
A: 18.4 µM

Q: And the Ki [6]?
A: 2.98 µM

Q: What does the source list for CN1C(CC(=O)c2ccccc2)CCC[C@H]1CC(OS(=O)(=O)c1ccccc1)c1ccccc1 (single isomer, unassigned)?
A: Ki [1]: 10.7 µM; Ki [2]: 8 nM; Ki [3]: 3.5 µM; IC50 [7]: 1600 nM; Ki [4]: 37.3 µM; Ki [5]: 34.8 µM

Source: ChEMBL document CHEMBL1159052 (Bioorg Med Chem, 2010)
